From PubChem BioAssay AID1744 (Vanderbilt High Throughput Screening Facility, 2009) come the findings set out here.

pEC50: −log10 of the molar value.

The target of this test is Muscarinic acetylcholine receptor M1 (Rattus norvegicus) (UniProt P08482). The experiment in a line: agonist potency across muscarinic M1-M5 subtypes, profiling panel, selectivity assay for M1 allosteric modulator project, cell-based, agonist mode (AID 1744). The conditions noted are these: CHO-K1 rat M1, Fluo-4 calcium flux. In outline:
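Material: rat M1-expressing CHO-K1 cells; doses: compounds alone, agonist mode; times: Fluo-4 dye loading for 1 h at 37 °C; measured by: Fluo-4 calcium fluorescence; benchmarks: maximal acetylcholine response as high reference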
For orientation: A change in cytosolic calcium serves as a functional read-out for many receptors and channels.

As a reminder, the pEC50 is the EC50 on a negative log10 scale, so that one unit is a factor of ten. For the compound `CCOC(=O)N1CCC(NCCNC(=O)c2cccc(F)c2)CC1`, the negative-log EC50 (pEC50) is 6.81.
The result for `CCOC(=O)N1CCC(NCCNC(=O)c2ccccc2C)CC1` reads 6.70; that for `CCOC(=O)N1CCC(NCCNC(=O)c2ccc(F)cc2)CC1`, 6.81; that for `CCOC(=O)N1CCC(NCCNC(=O)c2cccs2)CC1`, 5.76.
The result for `CCOC(=O)N1CCC(NCCNC(=O)c2cccc(OC)c2)CC1` reads 6.36.
The result for `CCOC(=O)N1CCC(NCCNC(=O)c2ccccc2Cl)CC1` reads 6.09.
As for `CCOC(=O)N1CCC(NCCNC(=O)c2ccc(F)c(F)c2)CC1`, the pEC50 is 6.68.
The result for `CCOC(=O)N1CCC(NCCNC(=O)c2ccccc2)CC1` reads 6.82.
